# Tests used:
# Nociceptin receptor [1] = molecular target: T1, Nociceptin receptor (Homo sapiens, UniProt P41146); experiment: Ability to displace [3H]nociceptin ( 0.5 nM ) binding from Opioid receptor like 1 expressed in HeLa cells.; type: cell-based
# Outline: (§1)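 Membranes from HeLa cells expressing human ORL1 (25 μg protein/mL) in 50 mM Tris pH 8.5 with 2 mM EDTA, 0.1 mM p-aminophenylmethanesulfonyl fluoride and 2 mg/mL BSA. Incubated 30 min at room temperature with 0.5 nM [3H]nociceptin and varied compound concentrations. Bound radioactivity was collected by filtration and counted by scintillation. Nonspecific binding was set with 1 μM unlabeled nociceptin.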
# [2] = molecular target: Kappa-type opioid receptor (Homo sapiens, UniProt P41145); experiment: Inhibition of [3H][…] (0.55 nM) binding from human Opioid receptor kappa 1
# [3] = molecular target: Delta-type opioid receptor (Homo sapiens, UniProt P41143); experiment: Inhibition of [3H]naltrindole (0.55 nM) binding from human Opioid receptor delta 1 expressed in CHO-K1 cells.; type: cell-based
# Outline: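 Human δ-opioid receptor from CHO-K1 membranes in 50 mM Tris-HCl pH 7.4, 5 mM MgCl2, 10% sucrose. Incubated 1 h at room temperature with 0.55 nM [3H]naltrindole and varied compound concentrations. Filter-bound radioactivity counted. 10 μM naloxone defined nonspecific binding. Ki as mean ± SE, n=3.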
# Mu-type opioid receptor = Mu-type opioid receptor (Homo sapiens, UniProt P35372); experiment: Inhibition of [3H]diprenorphine (0.33 nM) binding from human Opioid receptor mu 1 expressed in CHO-K1 cells.; type: cell-based
# Outline: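 CHO-K1 membranes expressing human μ-opioid receptor in 50 mM Tris-HCl pH 7.4 with 5 mM MgCl2 and 10% sucrose. Incubated 2.5 h at room temperature with 0.33 nM [3H]diprenorphine over a compound concentration range. Filtration and scintillation counting. Nonspecific binding defined with 10 μM naloxone. Ki given as mean ± SE, n=3.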
# [4] = Effect of compound on nociceptin-induced allodynia :Values are the mean ( SE of allodynia score at 20 min.; type: functional
# Outline: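 Male ICR mice, 4 weeks old, unanesthetized; nociceptin (50 pg/5 μL) injected intrathecally. Test compound 0.3 mg/kg suspended in 0.5% methyl cellulose, or vehicle as control, given orally 60 min before nociceptin. Allodynia score read at 20 min; mean ± SE, n = 9; Mann–Whitney U-test versus nociceptin-alone control.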
# Nociceptin receptor [5] = molecular target: T1, Nociceptin receptor; experiment: Percent inhibition of [3H]nociceptin ( 0.5 nM ) binding at 10 uM
# Outline: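 Single-point test at 10 μM compound against 0.5 nM [3H]nociceptin binding to human ORL1 in HeLa cell membranes. Buffer was Tris pH 8.5 with EDTA, protease inhibitor and BSA; incubation 30 min at room temperature. Filtration and scintillation counting. Specific binding = total minus binding in 1 μM unlabeled nociceptin. Read-out was percent inhibition.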
# Nociceptin receptor [6] = molecular target: T1, Nociceptin receptor; experiment: Compound was evaluated for its ability to displace [3H]nociceptin ( 0.5 nM ) binding from Opioid receptor like 1 expressed in HeLa cells; type: cell-based
# Outline: as §1, with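 “nociceptin. Ki reported as mean ± SE, n=3-6.” for “nociceptin.”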
# [7] = Effect of compound on nociceptin-induced allodynia :Values are the mean ( SE of allodynia score at 20 min. significantly different from control (nociceptin alone) by the Mann-Whitney U-test.; type: functional
# T1 sequence (P41146 whole entry): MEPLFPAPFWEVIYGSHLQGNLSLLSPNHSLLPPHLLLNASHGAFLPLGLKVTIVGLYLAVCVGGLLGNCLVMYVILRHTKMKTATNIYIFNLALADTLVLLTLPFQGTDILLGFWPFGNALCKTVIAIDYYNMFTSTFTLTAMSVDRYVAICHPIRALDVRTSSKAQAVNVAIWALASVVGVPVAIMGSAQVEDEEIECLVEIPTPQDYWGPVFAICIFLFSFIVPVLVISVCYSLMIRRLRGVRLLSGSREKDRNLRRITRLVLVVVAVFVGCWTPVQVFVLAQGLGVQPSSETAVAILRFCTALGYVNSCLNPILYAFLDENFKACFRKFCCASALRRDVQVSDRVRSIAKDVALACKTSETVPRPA
# Sequence of Mu-type opioid receptor (P35372 whole entry): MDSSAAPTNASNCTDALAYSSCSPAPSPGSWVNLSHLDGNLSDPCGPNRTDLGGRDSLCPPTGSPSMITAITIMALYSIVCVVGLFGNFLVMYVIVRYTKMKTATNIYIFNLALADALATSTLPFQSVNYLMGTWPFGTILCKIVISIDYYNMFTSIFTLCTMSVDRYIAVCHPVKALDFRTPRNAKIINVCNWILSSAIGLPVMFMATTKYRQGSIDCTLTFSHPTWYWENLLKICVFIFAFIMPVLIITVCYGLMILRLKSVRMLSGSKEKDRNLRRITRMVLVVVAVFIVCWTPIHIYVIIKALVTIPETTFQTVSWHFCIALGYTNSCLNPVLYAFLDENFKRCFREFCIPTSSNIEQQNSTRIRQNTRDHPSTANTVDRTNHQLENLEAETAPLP
# Sequence of Delta-type opioid receptor (P41143 whole entry): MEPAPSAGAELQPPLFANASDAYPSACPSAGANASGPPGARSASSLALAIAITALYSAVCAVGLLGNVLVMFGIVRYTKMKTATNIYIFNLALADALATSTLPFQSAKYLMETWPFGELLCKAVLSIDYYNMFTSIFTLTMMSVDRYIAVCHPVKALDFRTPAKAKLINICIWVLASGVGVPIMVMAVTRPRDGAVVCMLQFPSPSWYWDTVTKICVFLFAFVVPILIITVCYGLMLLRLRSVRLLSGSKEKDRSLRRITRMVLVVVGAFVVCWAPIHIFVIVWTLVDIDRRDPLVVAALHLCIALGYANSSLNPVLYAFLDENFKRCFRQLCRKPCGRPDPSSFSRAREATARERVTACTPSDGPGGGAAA
# Sequence of Kappa-type opioid receptor (P41145 whole entry): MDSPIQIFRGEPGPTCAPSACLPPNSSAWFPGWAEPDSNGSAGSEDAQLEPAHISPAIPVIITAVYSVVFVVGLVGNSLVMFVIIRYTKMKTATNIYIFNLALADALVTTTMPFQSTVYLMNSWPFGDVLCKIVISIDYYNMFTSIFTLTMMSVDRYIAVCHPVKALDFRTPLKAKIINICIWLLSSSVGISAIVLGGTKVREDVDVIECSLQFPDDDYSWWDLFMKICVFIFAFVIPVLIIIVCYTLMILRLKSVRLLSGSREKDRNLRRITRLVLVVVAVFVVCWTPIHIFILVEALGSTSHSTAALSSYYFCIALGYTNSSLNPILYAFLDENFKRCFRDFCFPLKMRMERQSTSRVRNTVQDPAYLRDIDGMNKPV
SMILES,Ki (Nociceptin receptor [1]) [nM],inhibition (Nociceptin receptor [5]) [%],further results
CCc1ccc(OCc2ccccc2C(=O)Nc2ccc3nc(C)cc(N)c3c2)cc1,8.2,–,Ki [2]: 1060 nM; Ki [3]: 8650 nM; Ki (Mu-type opioid receptor): 103 nM
Cc1cc(N)c2cc(NC(=O)c3ccccc3COc3ccc(Br)cc3)ccc2n1,2.6,–,–
CC(C)C[C@H](NC(=O)[C@H](CCCCN)NC(=O)[C@H](CCCNC(=N)N)NC(=O)[C@H](C)NC(=O)[C@H](CO)NC(=O)[C@H](CCCCN)NC(=O)[C@H](CCCNC(=N)N)NC(=O)[C@H](C)NC(=O)CNC(=O)[C@@H](NC(=O)[C@H](Cc1ccccc1)NC(=O)CNC(=O)CNC(=O)[C@@H](N)Cc1ccccc1)[C@@H](C)O)C(=O)N[C@@H](C)C(=O)N[C@@H](CC(N)=O)C(=O)N[C@@H](CCC(N)=O)C(=O)O,–,–,Allodynia score [4]: 7.11
Cc1cc(N)c2cc(NC(=O)c3ccccc3-c3ccccc3)ccc2n1,369,51.7,–
Cc1cc(N)c2cc(NC(=O)c3ccccc3)ccc2n1,–,32.9,–
Cc1cc(N)c2cc(NC(=O)c3ccccc3COc3ccc(O)cc3)ccc2n1,46.7,–,–
Cc1cc(N)c2cc(NC(=O)c3ccccc3COc3ccc(Cl)cc3)ccc2n1,2.2,–,–
Cc1cc(N)c2cc(NC(=O)c3ccccc3COc3ccc(C(F)(F)F)cc3)ccc2n1,1.8,–,–
CCc1cc(N)c2cc(NC(=O)c3ccccc3COc3ccc(Cl)cc3)ccc2n1,1.8,–,–
Cc1cc(N)c2cc(NC(=O)c3ccccc3COc3ccc(N)cc3)ccc2n1,82.4,–,–
Nc1ccnc2ccc(NC(=O)c3ccccc3COc3ccc(Cl)cc3)cc12,85.6,–,–
Cc1cc(N)c2cc(NC(=O)c3ccccc3CCCc3ccccc3)ccc2n1,121,98,–
Cc1ccc(CCc2ccccc2C(=O)Nc2ccc3nc(C)cc(N)c3c2)cc1,88.5,–,–
Cc1cc(N)c2cc(NC(=O)c3ccc(CCc4ccccc4)cc3)ccc2n1,–,48.4,–
Cc1cc(N)c2cc(NC(=O)c3ccccc3COc3ccccc3)ccc2n1,–,93.6,Ki (Nociceptin receptor [6]): 50.7 nM
CC(C)C[C@H](NC(=O)[C@H](CCCCN)NC(=O)[C@H](CCCN=C(N)N)NC(=O)[C@H](C)NC(=O)[C@H](CO)NC(=O)[C@H](CCCCN)NC(=O)[C@H](CCCN=C(N)N)NC(=O)[C@H](C)NC(=O)CNC(=O)[C@@H](NC(=O)[C@H](Cc1ccccc1)NC(=O)CNC(=O)CNC(=O)[C@@H](N)Cc1ccccc1)[C@@H](C)O)C(=O)N[C@@H](C)C(=O)N[C@@H](CC(N)=O)C(=O)N[C@@H](CCC(N)=O)C(=O)O.CCc1ccc(OCc2ccccc2C(=O)Nc2ccc3nc(C)cc(N)c3c2)cc1,–,–,Allodynia score [7]: < 3.11
Cc1cc2ccc(NC(=O)c3ccccc3COc3ccc(Cl)cc3)cc2c(N)n1,37.3,–,–
Cc1cc(N)c2cc(NC(=O)c3ccccc3CCc3ccccc3)ccc2n1,–,90.5,Ki (Nociceptin receptor [6]): 79.9 nM
CCCc1cc(N)c2cc(NC(=O)c3ccccc3COc3ccc(Cl)cc3)ccc2n1,1.8,–,–
Cc1cc(N)c2cc(NC(=O)c3ccccc3Cc3ccccc3)ccc2n1,–,45.4,–
Cc1cc(N)c2cc(NC(=O)c3ccccc3COc3cccc(Cl)c3)ccc2n1,20.4,–,–
Cc1cc(N)c2cc(NC(=O)c3cccc(CCc4ccccc4)c3)ccc2n1,–,23,–
Cc1ccc(OCc2ccccc2C(=O)Nc2ccc3nc(C)cc(N)c3c2)cc1,7,–,–
